Reference: ChEMBL document CHEMBL1137710, “Synthesis and in vitro antitumor activity of new quinoxaline derivatives” (2009)

Legend:
Type in all cases: functional
[1] = tested on: HL-60(TB); assay: Growth inhibition of human HL-60(TB) cells after 48 hrs by sulforhodamine B assay; conditions: HL-60, 48 h
How it was run: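 Tested only on compounds active in a three-line prescreen, in the NCI 60-human-tumour-cell-line panel over a 5-log dose range. Values come from dose–response curves as log10 molar GI50, the concentration inhibiting 50% net cell growth. Log10 TGI (total growth inhibition) and log10 LC50 (50% net cell death) were derived too. Mean graph midpoints include insensitive lines at the highest concentration tested.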

[2] = tested on: K562; assay: Growth inhibition of human K562 cells after 48 hrs by sulforhodamine B assay; conditions: K562, 48 h
How it was run: (§1)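 NCI 60-human-tumor-cell-line panel, with compounds tested over a 5-log dose range. Values are taken from dose-response curves as log10 molar concentrations: GI50 is 50% net growth inhibition, TGI is total growth inhibition, and LC50 is 50% net cell death.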

[3] = Growth inhibition of human […] cells after 48 hrs by sulforhodamine B assay; how it was run: as §1
[4] = tested on: A549; assay: Growth inhibition of human A549 cells after 48 hrs by sulforhodamine B assay; conditions: A549, 48 h; how it was run: as §1
[5] = tested on: HOP-62; assay: Growth inhibition of human HOP62 cells after 48 hrs by sulforhodamine B assay; conditions: HOP-62, 48 h; how it was run: as §1
[6] = tested on: NCI-H23; assay: Growth inhibition of human NCI-H23 cells after 48 hrs by sulforhodamine B assay; conditions: NCI-H23, 48 h; how it was run: as §1
[7] = tested on: NCI-H322M; assay: Growth inhibition of human NCI-H322M cells after 48 hrs by sulforhodamine B assay; how it was run: as §1
[8] = tested on: NCI-H522; assay: Growth inhibition of human NCI-H522 cells after 48 hrs by sulforhodamine B assay; conditions: NCI-H522, 48 h; how it was run: as §1
[9] = tested on: COLO 205; assay: Growth inhibition of human COLO205 cells after 48 hrs by sulforhodamine B assay; conditions: COLO 205, 48 h; how it was run: as §1
[10] = tested on: HCT-116; assay: Growth inhibition of human HCT116 cells after 48 hrs by sulforhodamine B assay; conditions: HCT-116, 48 h; how it was run: as §1
[11] = tested on: SW-620; assay: Growth inhibition of human SW620 cells after 48 hrs by sulforhodamine B assay; conditions: SW-620, 48 h
How it was run: (§2)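 Run in the NCI 60-human-tumour-cell-line panel, tested over a 5-log dose range. Dose–response curves gave three values per cell line, each as a log10 molar concentration: GI50 (50% inhibition of net cell growth), TGI (total inhibition of net growth) and LC50 (50% net cell death). The mean graph midpoint is the arithmetic mean over all lines, with insensitive lines entered at the highest concentration tested.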

[12] = tested on: SF-295; assay: Growth inhibition of human SF295 cells after 48 hrs by sulforhodamine B assay; conditions: SF-295, 48 h; how it was run: as §1
[13] = tested on: SNB-19; assay: Growth inhibition of human SNB19 cells after 48 hrs by sulforhodamine B assay; conditions: SNB-19, 48 h; how it was run: as §2
[14] = tested on: U-251; assay: Growth inhibition of human U251 cells after 48 hrs by sulforhodamine B assay; conditions: U-251, 48 h; how it was run: as §2
[15] = tested on: M14; assay: Growth inhibition of human M14 cells after 48 hrs by sulforhodamine B assay; conditions: M14, 48 h; how it was run: as §1
[16] = tested on: UACC-257; assay: Growth inhibition of human UACC257 cells after 48 hrs by sulforhodamine B assay; conditions: UACC-257, 48 h; how it was run: as §2
[17] = tested on: OVCAR-3; assay: Growth inhibition of human OVCAR-3 cells after 48 hrs by sulforhodamine B assay; conditions: OVCAR-3, 48 h; how it was run: as §1
[18] = tested on: OVCAR-4; assay: Growth inhibition of human OVCAR4 cells after 48 hrs by sulforhodamine B assay; conditions: OVCAR-4, 48 h; how it was run: as §1
[19] = tested on: OVCAR-5; assay: Growth inhibition of human OVCAR5 cells after 48 hrs by sulforhodamine B assay; conditions: OVCAR-5, 48 h; how it was run: as §1
[20] = tested on: OVCAR-8; assay: Growth inhibition of human OVCAR8 cells after 48 hrs by sulforhodamine B assay; conditions: OVCAR-8, 48 h; how it was run: as §1
[21] = tested on: SK-OV-3; assay: Growth inhibition of human SKOV3 cells after 48 hrs by sulforhodamine B assay; conditions: SK-OV-3, 48 h; how it was run: as §1
[22] = tested on: 786-0; assay: Growth inhibition of human 786-0 cells after 48 hrs by sulforhodamine B assay; conditions: 786-0, 48 h; how it was run: as §1
[23] = tested on: CAKI-1; assay: Growth inhibition of human Caki1 cells after 48 hrs by sulforhodamine B assay; conditions: CAKI-1, 48 h; how it was run: as §1
[24] = tested on: TK-10; assay: Growth inhibition of human TK10 cells after 48 hrs by sulforhodamine B assay; conditions: TK-10, 48 h; how it was run: as §2
[25] = tested on: UO-31; assay: Growth inhibition of human UO31 cells after 48 hrs by sulforhodamine B assay; conditions: UO-31, 48 h; how it was run: as §2
[26] = tested on: NCI/ADR-RES; assay: Growth inhibition of human NCI/ADR-RES cells after 48 hrs by sulforhodamine B assay; how it was run: as §1
[27] = tested on: MDA-MB-231; assay: Growth inhibition of human MDA-MB-231 cells after 48 hrs by sulforhodamine B assay; conditions: MDA-MB-231, 48 h; how it was run: as §1
[28] = tested on: MDA-MB-435; assay: Growth inhibition of human MDA-MB-435 cells after 48 hrs by sulforhodamine B assay; conditions: MDA-MB-435, 48 h; how it was run: as §1
[29] = read-out: pLC50 (the source's name) (converted)

Structure (SMILES): Nc1cc(N)c2nc(-c3ccccc3)c(Sc3ccc(Cl)c(Cl)c3)nc2c1
- GI50 [1]: 7.94 µM
- LC50 [1]: > 100 µM
- TGI ([1]; read-out: pTGI (converted)): > 100 µM
- GI50 [2]: 15.8 µM
- LC50 [2]: > 100 µM
- TGI ([2]; read-out: pTGI (converted)): > 100 µM
- GI50 [3]: 3.8 µM
- LC50 [3]: > 100 µM
- TGI ([3]; read-out: pTGI (converted)): 31.6 µM
- GI50 [4]: 13.5 µM
- LC50 [4]: > 100 µM
- TGI ([4]; read-out: pTGI (converted)): 52.5 µM
- GI50 [5]: 12.3 µM
- LC50 [5]: > 100 µM
- TGI ([5]; read-out: pTGI (converted)): 77.6 µM
- GI50 [6]: 12.6 µM
- LC50 (50% net cell kill concentration) [6]: 95.5 µM
- TGI ([6]; read-out: pTGI (converted)): 34.7 µM
- GI50 [7]: 7.08 µM
- LC50 [7]: > 100 µM
- TGI ([7]; read-out: pTGI (converted)): 35.5 µM
- GI50 [8]: 7.59 µM
- LC50 [8]: > 100 µM
- TGI ([8]; read-out: pTGI (converted)): 33.9 µM
- GI50 [9]: 10.7 µM
- LC50 (50% net cell kill) [9]: > 100 µM
- TGI ([9]; read-out: pTGI (converted)): 33.9 µM
- GI50 [10]: 9.33 µM
- LC50 (concentration causing 50% net cell death) [10]: > 100 µM
- TGI ([10]; read-out: pTGI (converted)): 47.9 µM
- GI50 [11]: 20.9 µM
- CC50 [11, 29]: > 100 µM
- TGI ([11]; read-out: pTGI (converted)): 83.2 µM
- GI50 [12]: 17.8 µM
- LC50 (50% net cell kill) [12]: > 100 µM
- TGI ([12]; read-out: pTGI (converted)): 60.3 µM
- GI50 [13]: 17 µM
- LC50 [13]: > 100 µM
- TGI ([13]; read-out: pTGI (converted)): 57.5 µM
- GI50 [14]: 10.2 µM
- LC50 (50% net cell kill) [14]: > 100 µM
- TGI ([14]; read-out: pTGI (converted)): > 100 µM
- GI50 [15]: 32.4 µM
- CC50 [15, 29]: > 100 µM
- TGI ([15]; read-out: pTGI (converted)): > 100 µM
- GI50 [16]: 17.8 µM
- CC50 [16, 29]: > 100 µM
- TGI ([16]; read-out: pTGI (converted)): 58.9 µM
- GI50 [17]: 11.7 µM
- CC50 [17, 29]: > 100 µM
- TGI ([17]; read-out: pTGI (converted)): 46.8 µM
- GI50 [18]: 20 µM
- CC50 [18, 29]: > 100 µM
- TGI ([18]; read-out: pTGI (converted)): > 100 µM
- GI50 [19]: 38.9 µM
- CC50 [19, 29]: 91.2 µM
- TGI ([19]; read-out: pTGI (converted)): 58.9 µM
- GI50 [20]: 24.5 µM
- CC50 [20, 29]: > 100 µM
- TGI ([20]; read-out: pTGI (converted)): > 100 µM
- GI50 [21]: 14.8 µM
- CC50 [21, 29]: > 100 µM
- TGI ([21]; read-out: pTGI (converted)): 39.8 µM
- GI50 [22]: 23.4 µM
- CC50 [22, 29]: > 100 µM
- TGI ([22]; read-out: pTGI (converted)): 61.7 µM
- GI50 [23]: 15.1 µM
- CC50 [23, 29]: 89.1 µM
- TGI ([23]; read-out: pTGI (converted)): 37.2 µM
- GI50 [24]: 5.89 µM
- CC50 [24, 29]: 53.7 µM
- TGI ([24]; read-out: pTGI (converted)): 20 µM
- GI50 [25]: 3.8 µM
- CC50 [25, 29]: > 100 µM
- TGI ([25]; read-out: pTGI (converted)): > 100 µM
- GI50 [26]: 19.1 µM
- CC50 [26, 29]: > 100 µM
- TGI ([26]; read-out: pTGI (converted)): 60.3 µM
- GI50 [27]: 16.6 µM
- CC50 [27, 29]: > 100 µM
- TGI ([27]; read-out: pTGI (converted)): 53.7 µM
- GI50 [28]: 18.2 µM
- CC50 [28, 29]: > 100 µM
- TGI ([28]; read-out: pTGI (converted)): 60.3 µM
